From ChEMBL document CHEMBL3526048, “In vitro metabolism of rivoglitazone, a novel peroxisome proliferator-activated receptor γ agonist, in rat, monkey, and human liver microsomes and freshly isolated hepatocytes” (Drug Metab Dispos, 2011)

Experiments:
Cytochrome P450 2C9 = Cytochrome P450 2C9 (Homo sapiens, UniProt P11712); assay: Activity of human CYP2C9 expressed in microsomes isolated from baculovirus infected insect cell assessed as enzyme-mediated compound formation treated with [14C]-rivoglitazone at 20 uM after 2 hrs by radio-HPLC/LC-MS/MS analysis in presence of NADPH-generating system; assay type: ADME
Procedure, shortened: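 Baculovirus-insect-cell microsomes expressing the human CYP (1 mg/ml protein) were incubated with [14C]rivoglitazone (20 μM) in 50 mM potassium phosphate (pH 7.4) or 100 mM Tris-HCl (pH 7.5) with an NADPH-generating system (2 mM NADP+, 20 mM glucose 6-phosphate, 2 units/ml G6PDH, 10 mM MgCl2) for 2 h at 37°C. Insect-cell control supersomes served as the control. Reactions were stopped with acetonitrile, and the concentrated supernatants were analysed by radio-HPLC, LC-MS and LC-MS/MS.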

[1] = Drug metabolism in monkey hepatocytes assessed as formation of (2S,3S,4S,5R,6R)-3,4,5-trihydroxy-6-(5-(4-((6-methoxy-1-methyl-1H-benzo[d]imidazol-2-yl)methoxy)benzyl)-2,4-dioxothiazolidin-3-yl)tetrahydro-2H-pyran-2-carboxylic acid at 30 uM after 3 hrs by radio-HPLC/LC-MS/MS analysis; settings: cynomolgus monkey
Cytochrome P450 2C19 = Cytochrome P450 2C19 (Homo sapiens, UniProt P33261); assay: (§1) Activity of human CYP2C19 expressed in microsomes isolated from baculovirus infected insect cell assessed as enzyme-mediated 5-hydroxy-5-(4-((6-methoxy-1-methyl-1H-benzo[d]imidazol-2-yl)methoxy)benzyl)thiazolidine-2,4-dione formation at 20 uM after 2 hrs by radio-HPLC/LC-MS/MS analysis in presence of NADPH-generating system and NADPH-generating system/SAM; assay type: ADME
Procedure, shortened: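 Baculovirus/insect-cell microsomes expressing single human CYPs, 1 mg/ml protein, with 50 mM potassium phosphate (pH 7.4) or 100 mM Tris-HCl (pH 7.5). NADPH-generating system: 2 mM NADP⁺, 20 mM glucose 6-phosphate, 2 units/ml G6PDH, 10 mM MgCl₂. [¹⁴C]rivoglitazone at 20 μM, 2 h at 37°C with shaking. Control used insect-cell control supersomes. Stopped with acetonitrile; supernatant concentrated under nitrogen; metabolites analysed by radio-HPLC, LC-MS and LC-MS/MS.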

Cytochrome P450 2D6 [2] = biological target: T1, Cytochrome P450 2D6 (Homo sapiens, UniProt P10635); assay: Activity of human CYP2D6 expressed in microsomes isolated from baculovirus infected insect cell assessed as enzyme-mediated 5-(4-((6-hydroxy-1-methyl-1H-benzo[d]imidazol-2-yl)methoxy)benzyl)thiazolidine-2,4-dione formation at 20 uM after 2 hrs by radio-HPLC/LC-MS/MS analysis in presence of NADPH-generating system and NADPH-generating system/SAM; assay type: ADME
[3] = biological target: T2, UDP-glucuronosyltransferase 1A3 (Homo sapiens, UniProt P35503); assay: Activity of human UGT1A3 expressed in microsomes isolated from baculovirus infected insect cell assessed as enzyme-mediated 5-(4-((6-methoxy-1H-benzo[d]imidazol-2-yl)methoxy)benzyl)thiazolidine-2,4-dione formation at 20 uM after 4 hrs by radio-HPLC/LC-MS/MS analysis in presence of NADPH-generating system and NADPH-generating system/SAM in presence of UDPGA and UDPGA/SAM; assay type: ADME
T2 sequence (P35503 whole entry): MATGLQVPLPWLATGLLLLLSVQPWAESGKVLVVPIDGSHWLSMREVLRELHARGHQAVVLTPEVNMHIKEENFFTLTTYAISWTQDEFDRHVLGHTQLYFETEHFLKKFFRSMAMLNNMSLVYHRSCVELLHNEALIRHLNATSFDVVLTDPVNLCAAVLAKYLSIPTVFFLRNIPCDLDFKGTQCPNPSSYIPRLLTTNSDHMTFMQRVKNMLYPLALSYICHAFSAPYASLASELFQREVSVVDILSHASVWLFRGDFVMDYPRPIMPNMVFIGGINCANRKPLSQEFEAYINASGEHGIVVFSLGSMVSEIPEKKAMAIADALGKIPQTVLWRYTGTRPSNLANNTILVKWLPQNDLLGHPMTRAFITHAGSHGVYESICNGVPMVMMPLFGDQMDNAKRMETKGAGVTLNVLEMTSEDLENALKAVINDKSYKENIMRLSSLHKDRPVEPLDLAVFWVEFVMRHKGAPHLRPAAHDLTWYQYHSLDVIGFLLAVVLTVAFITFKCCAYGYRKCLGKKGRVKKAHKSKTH

Cytochrome P450 2D6 [4] = biological target: T1, Cytochrome P450 2D6; assay: as §1, with “CYP2D6” for “CYP2C19”; assay type: ADME
Cytochrome P450 3A5 = Cytochrome P450 3A5 (Homo sapiens, UniProt P20815); assay: Activity of human CYP3A5 expressed in microsomes isolated from baculovirus infected insect cell assessed as enzyme-mediated 2-mercapto-3-(4-((6-methoxy-1-methyl-1H-benzo[d]imidazol-2-yl)methoxy)phenyl)propanamide formation at 20 uM after 2 hrs by radio-HPLC/LC-MS/MS analysis in presence of NADPH-generating system and NADPH-generating system/SAM; assay type: ADME
Procedure, shortened: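 cDNA-expressed human CYP3A5 in baculovirus-insect-cell microsomes (1 mg/ml protein) was incubated with [¹⁴C]rivoglitazone (20 μM) in 50 mM potassium phosphate (pH 7.4) or 100 mM Tris-HCl (pH 7.5). NADPH-generating system: 2 mM NADP⁺, 20 mM glucose 6-phosphate, 2 units/ml G6PDH, 10 mM MgCl₂. Incubation ran 2 h at 37°C with shaking; insect-cell control supersomes served as control. Acetonitrile stop, supernatant concentrated, then radio-HPLC, LC-MS and LC-MS/MS.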

[5] = biological target: T3, UDP-glucuronosyltransferase 1A10 (Homo sapiens, UniProt Q9HAW8); assay: Activity of human UGT1A10 expressed in microsomes isolated from baculovirus infected insect cell assessed as enzyme-mediated (2S,3S,4S,5R,6R)-6-((1-carboxy-2-(4-((6-methoxy-1-methyl-1H-benzo[d]imidazol-2-yl)methoxy)phenyl)ethylthio)carbonylamino)-3,4,5-trihydroxytetrahydro-2H-pyran-2-carboxylic acid formation at 20 uM after 4 hrs by radio-HPLC/LC-MS/MS analysis in presence of UDPGA; assay type: ADME
T3 sequence (Q9HAW8 whole entry): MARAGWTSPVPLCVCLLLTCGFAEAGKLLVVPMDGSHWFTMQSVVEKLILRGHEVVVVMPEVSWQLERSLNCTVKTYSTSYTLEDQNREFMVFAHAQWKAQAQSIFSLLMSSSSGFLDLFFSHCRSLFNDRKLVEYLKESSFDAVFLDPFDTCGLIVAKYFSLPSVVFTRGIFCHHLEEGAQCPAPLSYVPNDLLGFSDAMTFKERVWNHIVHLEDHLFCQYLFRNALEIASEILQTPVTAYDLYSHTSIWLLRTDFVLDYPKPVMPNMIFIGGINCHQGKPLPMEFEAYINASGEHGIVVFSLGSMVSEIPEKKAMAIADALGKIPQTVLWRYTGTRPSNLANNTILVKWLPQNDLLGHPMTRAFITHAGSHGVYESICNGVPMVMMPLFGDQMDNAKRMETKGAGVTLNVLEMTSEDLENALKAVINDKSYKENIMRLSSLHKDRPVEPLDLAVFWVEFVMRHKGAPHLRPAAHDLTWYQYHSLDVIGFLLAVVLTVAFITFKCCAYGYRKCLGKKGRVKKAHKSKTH
Procedure, shortened: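 Alamethicin (50 μg/mg protein, 15 min on ice) pretreated expressed human UGT microsomes (1 mg/ml protein) from baculovirus-infected insect cells. Incubation with [¹⁴C]rivoglitazone (20 μM) in 100 mM Tris-HCl (pH 7.5) with 10 mM MgCl₂, started by 5 mM UDPGA, 4 h at 37°C with shaking. UGT insect-cell control supersomes were run alongside. Acetonitrile stop, concentrated supernatant analysed by radio-HPLC, LC-MS and LC-MS/MS.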

T1 sequence (P10635 whole entry): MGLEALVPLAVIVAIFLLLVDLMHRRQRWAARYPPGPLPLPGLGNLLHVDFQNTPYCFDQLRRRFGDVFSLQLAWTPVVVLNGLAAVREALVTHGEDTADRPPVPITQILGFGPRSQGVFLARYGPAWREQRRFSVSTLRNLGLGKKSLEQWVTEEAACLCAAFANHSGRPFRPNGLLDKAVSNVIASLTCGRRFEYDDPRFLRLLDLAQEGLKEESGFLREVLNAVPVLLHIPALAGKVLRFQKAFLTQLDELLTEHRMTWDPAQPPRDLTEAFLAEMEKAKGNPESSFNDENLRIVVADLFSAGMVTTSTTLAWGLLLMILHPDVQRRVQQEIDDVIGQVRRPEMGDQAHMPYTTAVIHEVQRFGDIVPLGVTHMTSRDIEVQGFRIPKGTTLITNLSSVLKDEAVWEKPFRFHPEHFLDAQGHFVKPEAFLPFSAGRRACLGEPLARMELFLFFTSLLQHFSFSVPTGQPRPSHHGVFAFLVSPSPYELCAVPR
Chain of Cytochrome P450 2C19 (P33261 whole entry): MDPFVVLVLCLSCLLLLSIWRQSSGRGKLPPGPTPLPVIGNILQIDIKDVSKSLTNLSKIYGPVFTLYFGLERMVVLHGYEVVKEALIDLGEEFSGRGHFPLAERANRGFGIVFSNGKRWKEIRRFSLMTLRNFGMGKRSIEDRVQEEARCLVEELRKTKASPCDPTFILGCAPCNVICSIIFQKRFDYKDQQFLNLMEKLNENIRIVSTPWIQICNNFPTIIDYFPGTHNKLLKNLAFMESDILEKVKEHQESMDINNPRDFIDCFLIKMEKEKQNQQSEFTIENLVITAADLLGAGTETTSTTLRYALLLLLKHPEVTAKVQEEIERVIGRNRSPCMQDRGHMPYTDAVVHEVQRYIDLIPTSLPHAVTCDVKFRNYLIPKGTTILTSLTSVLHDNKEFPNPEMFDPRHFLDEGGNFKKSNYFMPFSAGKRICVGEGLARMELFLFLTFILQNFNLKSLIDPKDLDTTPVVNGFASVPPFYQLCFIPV
Chain of Cytochrome P450 2C9 (P11712 whole entry): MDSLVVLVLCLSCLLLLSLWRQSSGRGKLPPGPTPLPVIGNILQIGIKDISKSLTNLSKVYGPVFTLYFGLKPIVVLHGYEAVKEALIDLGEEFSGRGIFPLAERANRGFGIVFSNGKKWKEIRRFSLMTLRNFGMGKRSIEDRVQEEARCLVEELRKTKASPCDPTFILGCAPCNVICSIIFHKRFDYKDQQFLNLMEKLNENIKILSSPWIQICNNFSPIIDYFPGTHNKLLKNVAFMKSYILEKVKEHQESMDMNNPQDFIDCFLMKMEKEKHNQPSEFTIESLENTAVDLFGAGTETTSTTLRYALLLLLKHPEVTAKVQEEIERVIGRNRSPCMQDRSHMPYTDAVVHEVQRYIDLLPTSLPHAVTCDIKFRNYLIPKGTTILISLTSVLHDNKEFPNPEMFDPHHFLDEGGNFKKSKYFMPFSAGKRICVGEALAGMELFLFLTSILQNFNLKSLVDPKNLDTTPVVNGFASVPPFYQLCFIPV
Chain of Cytochrome P450 3A5 (P20815 whole entry): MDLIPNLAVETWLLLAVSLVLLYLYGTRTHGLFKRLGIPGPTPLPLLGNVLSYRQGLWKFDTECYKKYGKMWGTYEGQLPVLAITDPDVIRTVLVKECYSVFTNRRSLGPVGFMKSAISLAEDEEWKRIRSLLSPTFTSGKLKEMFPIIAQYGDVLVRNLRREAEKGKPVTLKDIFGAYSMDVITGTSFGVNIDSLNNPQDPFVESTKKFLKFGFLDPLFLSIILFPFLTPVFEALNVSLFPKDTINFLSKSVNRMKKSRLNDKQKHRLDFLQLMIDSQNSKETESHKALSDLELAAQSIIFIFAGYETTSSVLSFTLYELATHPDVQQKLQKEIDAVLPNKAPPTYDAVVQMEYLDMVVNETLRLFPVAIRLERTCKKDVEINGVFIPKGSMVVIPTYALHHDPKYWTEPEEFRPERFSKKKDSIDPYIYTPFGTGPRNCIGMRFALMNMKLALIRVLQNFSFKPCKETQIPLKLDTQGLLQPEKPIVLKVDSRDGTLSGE

Compound | Drug metabolism (Cytochrome P450 2C9) | Drug metabolism [1] | Drug metabolism (Cytochrome P450 2C19) | Drug metabolism (Cytochrome P450 2D6 [2]) | Drug metabolism [3] | Drug metabolism (Cytochrome P450 2D6 [4]) | Drug metabolism (Cytochrome P450 3A5) | Drug metabolism [5]
COc1ccc2nc(COc3ccc(CC(S)C(=O)O)cc3)n(C)c2c1 (stereo not drawn) | metabolite_detected | – | – | – | – | – | – | –
COc1ccc2nc(COc3ccc(C[14CH]4SC(=O)NC4=O)cc3)n(C)c2c1.Cl (racemic) | – | metabolite_detected | metabolite_detected | metabolite_detected | metabolite_not_detected | metabolite_detected | metabolite_detected | metabolite_not_detected
